Shown are actives, neighbours in structure and some others; about 3.9% of the full set was active somewhere.
TAAR1 antagonist = antagonists of human TAAR1; CHO RD-HGA16 TAAR1, Fluo-8 calcium fluorescence, antagonist; inhibition, % at 3 µM; 360,000 compounds, 1.5% hits;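 active means inhibition above a per-plate cutoff, the mean inhibition of test compounds on that plate plus 3 SD, cut at about 49% in these data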
Target sequence (Q96RJ0 whole entry, looked up): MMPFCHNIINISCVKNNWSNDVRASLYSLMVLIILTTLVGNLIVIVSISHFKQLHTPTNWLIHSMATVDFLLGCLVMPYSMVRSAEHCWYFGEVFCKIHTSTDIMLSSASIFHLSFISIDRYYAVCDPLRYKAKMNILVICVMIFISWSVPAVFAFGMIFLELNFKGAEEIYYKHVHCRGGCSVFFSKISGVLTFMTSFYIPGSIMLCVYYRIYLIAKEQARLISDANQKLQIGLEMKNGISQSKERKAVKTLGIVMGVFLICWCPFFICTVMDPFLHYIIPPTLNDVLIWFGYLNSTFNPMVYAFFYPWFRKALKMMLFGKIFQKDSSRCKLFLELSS
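System: RD-HGA16 CHO cells with stable hTAAR1 and Gα16 | Probe or stimulus: EC80 β-phenethylamine stimulus | Dosing: 3 µM, single point | Times: Dye loading 75 min at 37 °C, then 30 min room temperature | Measured by: Fluo-8 calcium-sensitive fluorescence | Read-out basis: % inhibition of agonist calcium response | Replicates: n of 1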
CHRM1 PAM = potentiates human M1 receptor response to acetylcholine; P11229; CHO-K1 hM1, Fluo-8 calcium fluorescence, ACh EC20; 0% = ACh EC20, 100% = maximal ACh; activation, % at 3 µM; 360,000 compounds, 0.088% hits; AID 588819; in the data active means activation above about 19%, passing the limit was not always enough
TAAR1 agonist = human TAAR1 agonism. CHO RD-HGA16 TAAR1, Fluo-8 calcium fluorescence; vehicle wells 0%, saturating PEA agonist 100%. activation, % at 3 µM. 360,000 compounds, 0.99% hits. AID 624467;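 active means activation above the mean activation of all test compounds in the run plus 3 SD, cut at about 38% in these data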
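Test system: RD-HGA16 (CHO) cells co-expressing Gα16 and hTAAR1 / Benchmarks: DMSO vehicle as 0%, PEA at EC100 as 100% / Repeats: no replicates (n 1) / Measure: % activation from peak over basal fluorescence ratio, DMSO-to-PEA scaled / Timing: 17-24 h plating, Fluo-8 75 min 37 °C, 30 min RT / Technique: kinetic Fluo-8 calcium fluorescence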
CHRM1 agonist = human M1 muscarinic receptor agonism | P11229 | CHO-K1 hM1, Fluo-8 calcium fluorescence, agonist mode; 0% DMSO, 100% acetylcholine EC100 | activation, % at 3 µM | 360,000 compounds, 0.33% hits;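 active means activation above the run's mean compound activation plus 3 SD, cut at about 16% in these data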;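 further: peak over basal fluorescence ratio within a 140 s kinetic read after compound addition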
CHRM1 antagonist = blocks human M1 muscarinic receptor. AID 588852. P11229. 360,000 compounds, 1.3% hits. inhibition, % at 3 µM. CHO-K1 hM1, Fluo-8 calcium fluorescence, ACh EC80 antagonist;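 active means percent inhibition above its own plate's cutoff, namely the mean of that plate's compound wells plus 3 SD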;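 further: peak over basal fluorescence ratio during 140 s after agonist addition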
m5-HT2A agonist = mouse HTR2A agonism via beta-arrestin recruitment. P35363. CHO-K1 mHTR2A beta-arrestin complementation, luminescence; percent of 30 µM serotonin response. activation, % at 7.6 µM. 360,000 compounds, 0.66% hits;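 active means activation above a run cutoff, the mean activation of all tested compounds plus 3 SD, cut at about 14% in these data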
Hits are given with their value; n = inactive; x = no result shown.

SMILES	TAAR1 antagonist	CHRM1 PAM	TAAR1 agonist	CHRM1 agonist	CHRM1 antagonist	m5-HT2A agonist
CCCCOc1ccc(C(O)(CCC)CCN2CCOCC2)cc1 (stereo not drawn)	n	n	n	n	n	n
Cc1cnn(C(=S)NCc2ccc(Cl)cc2)c1	n	x	n	x	x	x
O=C(Cc1ccc(Cl)cc1)Nc1nc2ccccc2[nH]1	n	n	38.7	n	n	n
Cc1nc(N)nc(N)c1-c1ccc(Cl)c(Cl)c1	n	n	n	n	45.8	n
CN(C)S(=O)(=O)c1ccc(C(=O)N2CCN(S(=O)(=O)c3cccs3)CC2)cc1	n	n	n	n	n	n
C=CCNC(=O)C1COc2ccccc2O1 (stereo not drawn)	n	n	n	n	n	n
CC1(C)Cc2cccc(OCC(=O)Nc3ccccc3F)c2O1	n	n	n	n	n	n
CN(C)CCCN1c2ccccc2Sc2ccc3ccccc3c21	n	n	n	n	82	n
COc1ccccc1P(=O)(c1ccccc1)c1ccc([N+](=O)[O-])cc1 (stereo not drawn)	n	n	n	n	n	n
Cn1c(N)c(C(=O)COC(=O)C2(c3ccc(F)cc3)CCCC2)c(=O)n(C)c1=O	65	n	n	n	n	n
Cc1ccc(/C=C2\SC(=S)N(CCC(=O)NNC(=O)c3cccc(O)c3)C2=O)cc1	n	n	n	n	32	n
COc1ccccc1CN1CCC(CNS(=O)(=O)c2cc(-c3onc(C)c3C)ccc2OC)CC1	n	n	n	n	102.4	n
CC(=O)c1c(C)[nH]c(C(=O)OCC(=O)Nc2cccc(S(=O)(=O)N3CCCC3)c2)c1C	49.6	n	n	n	n	n
Cc1cc(/C=N\NC(=O)CC(=O)NC2CCCCC2)c(C)n1-c1cccc(Cl)c1Cl	n	n	n	n	n	n
O=[N+]([O-])c1ccc(Oc2c(F)c(F)nc(N3CCCC3)c2F)cc1	n	n	n	n	28	n
COc1cccc(NC(=O)Nc2nc(SC(C)(C)C)ns2)c1	58.9	n	n	n	37.0	n
Oc1ccc(C23CCCC2C2(CCCC2)c2ccc(O)cc2O3)c(O)c1 (stereo not drawn)	99	n	71	40	38	n
O=C(NCc1cccnc1)c1cc(C2CCCCN2C(=O)OCCF)on1 (stereo not drawn)	n	n	n	n	n	n
Cc1ccc2c(c1)C1(OCCCO1)C(=O)N2	n	n	n	n	n	n
O=C(NCCCN1CCC(Cc2ccccc2)CC1)C1CC(=O)N(C2CCCC2)C1 (stereo not drawn)	n	n	n	n	33	n
O=C(Cn1c(=O)oc2ccccc21)N1CCCC1	n	n	n	n	n	n
COc1ccc(CC2(CO)CCN(Cc3ccncc3)CC2)cc1	n	n	n	n	n	n
CCCNC(=O)c1ccc(N2CCC3(CC2)CC(c2cccc(Br)c2)=NO3)c([N+](=O)[O-])c1	50.7	n	n	n	n	n
COc1ccc(NC(=O)COC(=O)CCNC(=O)c2ccco2)cc1Cl	n	n	43.4	n	n	n
O=C(CSc1nc(-c2ccccc2)cc(=O)[nH]1)Nc1ccc(F)c(F)c1	n	n	n	n	n	n
SMILES	TAAR1 antagonist	CHRM1 PAM	TAAR1 agonist	CHRM1 agonist	CHRM1 antagonist	m5-HT2A agonist
Cc1ccc(S(=O)(=O)NC(C)C(=O)OCC(=O)N(C)c2ccccc2)cc1 (stereo not drawn)	n	n	n	n	n	n
O=C1c2ccccc2C(=O)N1CCC#Cc1ccc2cc(CCO)oc(=O)c2c1	72	n	n	n	n	n
c1cnc(N2CC[N+]3(CCCC3)CC2)nc1	n	n	n	n	33.4	n
CC(C)C(c1nnnn1Cc1ccccc1)N(CCCO)Cc1cc2cc3c(cc2[nH]c1=O)OCO3 (stereo not drawn)	n	n	n	n	n	n
Cc1ccc(/C=C2\SC(N3CCN(C(c4ccccc4)c4ccccc4)CC3)=NC2=O)o1	n	n	n	n	51.9	n
O=S(=O)(Nc1nc2ccccc2[nH]1)c1ccc(Cl)cc1	n	n	n	n	70.0	n
COC(=O)Cc1ccc(OC2(C)CCN(Cc3ccc(-c4ccccn4)cc3)C2)cc1 (stereo not drawn)	n	n	n	n	59	n
CCC1(c2ccc(F)cc2)NC(=O)N(CC(=O)Nc2ccc(C)c(S(=O)(=O)N3CCOCC3)c2)C1=O (stereo not drawn)	n	n	n	n	n	n
Cn1nc(C2CC2)cc1NC(=O)C1(C)CCN1C(=O)Cc1ccc(-c2ccccc2)cc1 (stereo not drawn)	n	n	n	n	30	n
COC(=O)[C@H](C(C)C)N(Cc1ccccc1)S(=O)(=O)CCNC1CCCC1	n	n	n	n	n	n
COc1cc(OC)cc(-c2c(-c3cccs3)c3cc(-c4ccc(CN5CCOCC5)cc4)ccc3n2C)c1	n	n	n	n	n	n
CCOC(=O)N1CCN(C(=O)Cc2c(C(=O)O)n(C)c3ccccc23)CC1	n	n	n	28	n	n
Cc1cc(-c2ccc(C)c(S(=O)(=O)NCC3CCN(Cc4ccccc4F)CC3)c2)on1	n	n	n	n	55.1	n
O=C(COC(=O)CNC(=O)c1ccc(Cl)c([N+](=O)[O-])c1)NC(=O)CN1CCCC1=O	n	n	n	n	n	n
COc1ccc(OC)c(NC(=O)COc2cc(O)c3c(c2)OC(C)(C)CC3=O)c1	n	n	n	n	n	n
Cc1cc2c3c(c1)C1(C(=O)N3C(C)(C)CC2C)C(C#N)=C(N)OC2=C1C(=O)CC(C)(C)C2 (stereo not drawn)	n	n	n	n	n	n
O=C(Nc1cccc(NC(=O)c2ccccc2Cl)c1)c1ccc(F)cc1	n	n	n	n	n	n
COc1ccc(O)c(/C=N/Nc2nc3ccccc3[nH]2)c1	n	n	42	n	n	n
Cc1ccc(NC(=O)CN2C(=O)S/C(=C\c3cc(C)n(C)c3C)C2=O)cc1	n	n	n	n	41	n
O=C(NC(Cc1ccccc1)C(=O)N1CCCCC1)c1ccccc1 (stereo not drawn)	n	n	n	n	n	n
COc1ccccc1N1CCN(Cc2cc3c(cc2O)OCO3)CC1	n	n	n	n	n	n
Cc1ccc2c(c1)NC(=O)[C@@]1(C)[C@@H](c3ccccc3)[C@H]3COc4ccccc4[C@@H]3N1C2=O	n	n	n	n	n	n
COCC(=O)N(Cc1cc2cccc(C)c2[nH]c1=O)c1ccccc1	n	n	n	n	n	n
Cc1c(N=C(N)/N=C(\N)Nc2ccccc2)c(=O)n(-c2ccccc2)n1C	n	n	n	n	67	n
C[C@H]1CN=C(N(C)C)N1CC1CCC(C(C)(C)C)CC1 (stereo partly drawn)	n	n	n	n	51.4	n

Screening data from PubChem.
